The target of experiment [1] is T1, Adrenergic receptor alpha-2 (Rattus norvegicus, UniProt P22086+P19328+P22909).
T1 sequence (P22086 whole entry): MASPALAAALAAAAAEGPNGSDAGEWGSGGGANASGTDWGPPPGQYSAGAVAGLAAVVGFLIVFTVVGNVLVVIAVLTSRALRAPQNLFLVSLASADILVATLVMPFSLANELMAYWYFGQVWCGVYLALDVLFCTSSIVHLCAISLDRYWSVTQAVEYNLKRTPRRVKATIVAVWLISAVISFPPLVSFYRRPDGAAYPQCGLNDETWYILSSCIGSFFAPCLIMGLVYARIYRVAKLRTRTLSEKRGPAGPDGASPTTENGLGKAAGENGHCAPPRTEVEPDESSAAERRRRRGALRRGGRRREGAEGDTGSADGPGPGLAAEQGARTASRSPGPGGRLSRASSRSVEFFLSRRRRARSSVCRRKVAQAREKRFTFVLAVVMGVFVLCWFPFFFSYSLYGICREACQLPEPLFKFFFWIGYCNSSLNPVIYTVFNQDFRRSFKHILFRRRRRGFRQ
T1 sequence (P19328 whole entry): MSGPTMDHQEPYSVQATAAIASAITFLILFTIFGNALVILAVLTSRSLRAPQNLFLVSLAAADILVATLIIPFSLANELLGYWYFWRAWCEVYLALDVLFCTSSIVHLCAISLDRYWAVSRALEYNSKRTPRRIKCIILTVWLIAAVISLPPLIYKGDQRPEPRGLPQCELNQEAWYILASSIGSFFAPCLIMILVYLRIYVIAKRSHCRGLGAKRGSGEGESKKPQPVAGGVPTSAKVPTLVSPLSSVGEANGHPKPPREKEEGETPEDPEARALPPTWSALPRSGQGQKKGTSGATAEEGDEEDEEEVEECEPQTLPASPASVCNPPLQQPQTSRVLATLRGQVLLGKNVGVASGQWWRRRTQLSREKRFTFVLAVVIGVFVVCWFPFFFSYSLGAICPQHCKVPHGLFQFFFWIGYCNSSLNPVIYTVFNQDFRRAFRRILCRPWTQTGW
T1 sequence (P22909 whole entry): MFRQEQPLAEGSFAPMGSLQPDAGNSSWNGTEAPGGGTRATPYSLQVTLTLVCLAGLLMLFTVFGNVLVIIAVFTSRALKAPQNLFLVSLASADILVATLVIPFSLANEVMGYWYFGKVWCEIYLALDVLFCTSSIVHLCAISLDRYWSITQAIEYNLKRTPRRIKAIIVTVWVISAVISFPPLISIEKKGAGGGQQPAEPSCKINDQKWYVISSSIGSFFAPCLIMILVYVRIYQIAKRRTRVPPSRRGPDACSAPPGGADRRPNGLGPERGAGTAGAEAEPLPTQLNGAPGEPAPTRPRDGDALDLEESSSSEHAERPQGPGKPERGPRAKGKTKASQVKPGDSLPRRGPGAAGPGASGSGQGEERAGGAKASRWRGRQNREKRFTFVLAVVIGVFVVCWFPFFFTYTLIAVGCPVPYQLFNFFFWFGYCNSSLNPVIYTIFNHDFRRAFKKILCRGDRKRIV
Kind of experiment: Displacement of [3H]rauwolscine from Alpha-2 adrenergic receptor of rat brain membranes. The format is cell membranes, Membrane. The procedure, abridged: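 Rat brain membrane fractions incubated with 0.2 nM [3H]rauwolscine for α2 sites. Nonspecific binding defined with 10 μM phentolamine. IC50 (analog concentration reducing specific binding by 50%) converted to Ki by Ki = IC50(1 + [L]/Kd), where [L] is the radioligand concentration and Kd its equilibrium dissociation constant.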

Experiment [2] deals with T2, Adrenergic receptor alpha-1 (Rattus norvegicus, UniProt P15823+P23944+P43140).
T2 sequence (P15823 whole entry): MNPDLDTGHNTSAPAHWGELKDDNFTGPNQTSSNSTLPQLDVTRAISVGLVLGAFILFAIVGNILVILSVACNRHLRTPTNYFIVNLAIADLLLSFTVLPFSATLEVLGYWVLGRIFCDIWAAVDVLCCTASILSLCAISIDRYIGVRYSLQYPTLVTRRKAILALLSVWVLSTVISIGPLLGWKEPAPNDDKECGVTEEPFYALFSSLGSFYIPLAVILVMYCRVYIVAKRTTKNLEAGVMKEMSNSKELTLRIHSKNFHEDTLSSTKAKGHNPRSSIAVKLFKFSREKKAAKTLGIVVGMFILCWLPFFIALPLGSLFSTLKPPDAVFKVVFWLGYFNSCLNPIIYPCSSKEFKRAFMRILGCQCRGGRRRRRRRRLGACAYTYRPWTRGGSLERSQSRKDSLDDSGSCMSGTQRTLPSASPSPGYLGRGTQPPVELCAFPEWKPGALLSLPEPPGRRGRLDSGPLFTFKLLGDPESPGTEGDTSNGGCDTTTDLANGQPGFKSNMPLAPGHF
T2 sequence (P23944 whole entry): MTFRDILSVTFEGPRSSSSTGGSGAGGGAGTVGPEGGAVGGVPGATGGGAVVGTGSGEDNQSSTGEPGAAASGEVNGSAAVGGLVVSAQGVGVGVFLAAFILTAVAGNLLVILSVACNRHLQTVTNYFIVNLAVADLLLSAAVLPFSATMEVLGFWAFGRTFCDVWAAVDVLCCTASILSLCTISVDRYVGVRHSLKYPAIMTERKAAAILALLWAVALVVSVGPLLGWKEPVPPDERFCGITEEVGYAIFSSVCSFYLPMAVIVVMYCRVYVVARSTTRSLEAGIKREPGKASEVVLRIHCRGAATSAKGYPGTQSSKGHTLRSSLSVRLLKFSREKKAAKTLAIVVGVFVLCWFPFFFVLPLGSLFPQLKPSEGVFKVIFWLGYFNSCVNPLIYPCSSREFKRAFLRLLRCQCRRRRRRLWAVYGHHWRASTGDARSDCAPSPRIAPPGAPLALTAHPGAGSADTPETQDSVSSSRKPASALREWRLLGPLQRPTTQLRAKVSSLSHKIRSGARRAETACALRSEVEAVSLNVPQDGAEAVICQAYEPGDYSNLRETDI
T2 sequence (P43140 whole entry): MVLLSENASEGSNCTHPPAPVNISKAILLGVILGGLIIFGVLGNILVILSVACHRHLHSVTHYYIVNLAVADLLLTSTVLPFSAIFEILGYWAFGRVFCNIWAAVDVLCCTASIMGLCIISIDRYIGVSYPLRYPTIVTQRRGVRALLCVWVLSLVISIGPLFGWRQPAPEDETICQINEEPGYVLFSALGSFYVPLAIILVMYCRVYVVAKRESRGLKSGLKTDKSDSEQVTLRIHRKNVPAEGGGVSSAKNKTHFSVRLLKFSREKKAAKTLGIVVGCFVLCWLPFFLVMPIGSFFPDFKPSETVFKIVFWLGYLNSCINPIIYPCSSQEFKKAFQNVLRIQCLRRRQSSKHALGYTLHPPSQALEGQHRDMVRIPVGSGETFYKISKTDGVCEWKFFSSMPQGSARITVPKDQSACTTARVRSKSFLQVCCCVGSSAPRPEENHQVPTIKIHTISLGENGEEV
Kind of experiment: Displacement of [3H]-prazosin from Alpha-1 adrenergic receptor of rat brain membranes. The format is cell membranes, Membrane. The procedure, abridged:
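Rat brain membrane fractions incubated with 0.1 nM [3H]prazosin for α1 sites. Nonspecific binding defined with 10 μM phentolamine. IC50 (analog concentration reducing specific binding by 50%) converted to Ki by Ki = IC50(1 + [L]/Kd), where [L] is the radioligand concentration and Kd its equilibrium dissociation constant.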
On the technique in general: Loss of bound radioactivity is the signal in a displacement assay; it reports binding, not function.

In experiment [3] the target is Adrenergic receptor alpha (Rattus norvegicus) (UniProt P15823+P23944+P43140+P22086+P19328+P22909). Kind of experiment: Relative affinity for Alpha 2 over Alpha 1 adrenergic receptors. The format is protein assay.

The text below walks through data of ChEMBL document CHEMBL1130149, “Medetomidine analogs as alpha 2-adrenergic ligands. 3. Synthesis and biological evaluation of a new series of medetomidine analogs and their potential binding interactions with alpha 2-adrenoceptors involving a "methyl pocket"” (J Med Chem, 1997).

As to `C1=C(c2c[nH]cn2)c2cccc(OCc3ccccc3)c2CC1`, the values for the Ki in experiment [1] and in experiment [2] were 2670 nM and 8250 nM, respectively. The molecule also gave a Selectivity in experiment [3] of 3.09.
Take `Cc1cccc2c1CCC2c1c[nH]cn1` (stereo not given): the Ki (commonly a dissociation constant, usually derived from enzyme kinetics or from competition with a known ligand) is 8.8 nM in experiment [1] and 73 nM in experiment [2]. The Selectivity in experiment [3] was found to be 8.29.
On to `Cc1cccc2c1CCCC2c1c[nH]cn1` (stereo not given), for which the values for the inhibition constant Ki in experiment [1] and in experiment [2] were 95 nM and 191 nM, respectively. In experiment [3], this molecule displayed a Selectivity of 2.01.
The corresponding values for `COc1cccc2c1CCC=C2c1c[nH]cn1` are 1420 nM, 2970 nM and 2.1.
Turning to `COc1ccc2c(c1)C(c1c[nH]cn1)=CCC2`, the Ki in experiment [1] is 1570 nM; in experiment [2], 14200 nM. For the same molecule, the Selectivity in experiment [3] was 9.03.
Consider `Cc1cc(C)c2c(c1)C(c1c[nH]cn1)CCC2` (stereo not given), for which the Ki in experiment [1] is listed as 103 nM; in experiment [2] it was 131 nM. Besides, the Selectivity in experiment [3] is 1.27.
Take `Cc1cccc(C(C)c2c[nH]cn2)c1C` (stereo not given): the Selectivity in experiment [3] is 44.4.
Turning to `Cc1cccc2c1CCC=C2c1c[nH]cn1`, the figures for the Ki in experiment [1] and in experiment [2] were 31 nM and 992 nM, respectively. In experiment [3], this molecule gave a Selectivity of 32.
The corresponding values for `Oc1cccc2c1CCCC2c1c[nH]cn1` (stereo not given) are 63 nM, 126 nM and 2.01.
The corresponding values for `COc1ccc2c(c1)CCCC2c1c[nH]cn1` (stereo not given) are 169 nM, 198 nM and 1.17.
The like results for `COc1ccc2c(c1)C(c1c[nH]cn1)CCC2` (stereo not given) were, in that order, 201 nM, 1770 nM and 8.81.
For the molecule `COc1cccc2c1CCCC2c1c[nH]cn1` (stereo not given), the figures for the Ki in experiment [1] and in experiment [2] were 98 nM and 243 nM, respectively. In experiment [3], the Selectivity was found to be 2.48.
The corresponding values for `Cc1cc(C)c2c(c1)C(c1c[nH]cn1)=CCC2` are 232 nM, 2960 nM and 12.8.
For the molecule `COc1ccc2c(c1)CCC=C2c1c[nH]cn1`, the Ki in experiment [1] is 580 nM; in experiment [2], 1630 nM. This molecule gave a Selectivity in experiment [3] of 2.81.
